This note sets out measurements from PMC2825290 (ACS chemical biology, 2010).

In data set [1] the test system is dorsoventral (DV) axis of zebrafish embryos (BMPR-I inhibition). Put plainly: Zebrafish embryo dorsalization. As to conditions: for Dorsalization (EC100, μM): zebrafish embryos treated from 3-hpf, concentration when 100% of treated embryos are severely dorsalized, at least 20 embryos per condition. It counts as in vivo.
Data set [2] concerns intersomitic vessel (ISV) formation in Tg(Fli:EGFP)y1 embryos (VEGFR-2 inhibition). Put plainly: Zebrafish intersomitic vessel. It counts as in vivo. As to conditions: for Effect on ISV formation (words, no concentration given): ISV visualized at 48-hpf.
The subject of data set [3] is VEGF-stimulated Flk1 phosphorylation. Put plainly: Western blot, VEGF-stimulated Flk1 phosphorylation in BAEC. It is filed as cell-based, bovine. For orientation: Immunoblotting shows a protein as a band on a membrane.
Data set [4] relates to zebrafish embryos. Put plainly: Zebrafish embryo nonspecific toxicity. As to conditions: for Early lethality at 20 μM: administered at 3-hpf.
Data set [5] concerns the target T1, human TGFβ type-I receptor activin receptor-like kinase 5 (Alk5/TGFβR1) (Homo sapiens, UniProt P36897).
T1 sequence (P36897 34-503): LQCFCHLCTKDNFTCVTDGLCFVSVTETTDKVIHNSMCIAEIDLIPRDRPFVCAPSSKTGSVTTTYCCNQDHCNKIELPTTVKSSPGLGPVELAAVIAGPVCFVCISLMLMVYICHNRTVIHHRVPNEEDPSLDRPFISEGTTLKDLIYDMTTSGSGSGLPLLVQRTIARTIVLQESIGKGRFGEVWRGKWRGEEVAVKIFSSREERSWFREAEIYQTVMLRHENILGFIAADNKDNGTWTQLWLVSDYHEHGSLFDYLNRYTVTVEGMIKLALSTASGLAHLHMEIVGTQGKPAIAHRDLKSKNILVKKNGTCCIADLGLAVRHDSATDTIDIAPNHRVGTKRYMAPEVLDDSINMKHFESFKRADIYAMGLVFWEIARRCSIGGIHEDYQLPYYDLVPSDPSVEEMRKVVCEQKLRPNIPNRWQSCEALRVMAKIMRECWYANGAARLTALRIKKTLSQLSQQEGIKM
Briefly: In vitro kinase assay ALK5. It is filed as biochemical. As to conditions: purified human enzyme, 10 μM ATP.

The target of data set [6] is human AMP-activated protein kinase (AMPK/A1/B1/G1) (Homo sapiens, UniProt Q13131). Briefly: In vitro kinase assay AMPK. It counts as biochemical. As to conditions: purified human enzyme, 10 μM ATP.
human AMP-activated protein kinase (AMPK/A1/B1/G1), sequence (Q13131 whole entry): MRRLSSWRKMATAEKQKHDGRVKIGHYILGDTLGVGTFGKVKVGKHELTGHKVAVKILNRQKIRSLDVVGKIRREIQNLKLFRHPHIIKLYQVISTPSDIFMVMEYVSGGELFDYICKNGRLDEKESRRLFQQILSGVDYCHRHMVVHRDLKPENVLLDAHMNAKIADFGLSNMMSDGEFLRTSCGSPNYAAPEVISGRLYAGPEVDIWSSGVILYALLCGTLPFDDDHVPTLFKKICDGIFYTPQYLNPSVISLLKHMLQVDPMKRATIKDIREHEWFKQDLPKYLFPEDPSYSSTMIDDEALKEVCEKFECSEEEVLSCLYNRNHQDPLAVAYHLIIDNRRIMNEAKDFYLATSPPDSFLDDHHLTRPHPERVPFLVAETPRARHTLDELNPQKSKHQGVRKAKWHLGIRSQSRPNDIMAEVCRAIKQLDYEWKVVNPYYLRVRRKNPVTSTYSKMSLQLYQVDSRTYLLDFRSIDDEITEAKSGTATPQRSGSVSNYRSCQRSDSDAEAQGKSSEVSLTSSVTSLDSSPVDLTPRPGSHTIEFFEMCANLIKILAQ
human AMP-activated protein kinase (AMPK/A1/B1/G1), sequence (Q9Y478 whole entry partner): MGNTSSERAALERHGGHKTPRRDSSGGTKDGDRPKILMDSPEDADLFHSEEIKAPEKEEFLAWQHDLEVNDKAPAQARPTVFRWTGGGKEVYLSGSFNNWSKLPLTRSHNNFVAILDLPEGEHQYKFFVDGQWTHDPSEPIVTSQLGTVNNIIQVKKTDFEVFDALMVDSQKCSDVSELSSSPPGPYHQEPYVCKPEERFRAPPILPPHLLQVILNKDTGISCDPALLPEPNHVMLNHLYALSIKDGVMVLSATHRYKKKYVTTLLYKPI
human AMP-activated protein kinase (AMPK/A1/B1/G1), sequence (P54619 whole entry partner): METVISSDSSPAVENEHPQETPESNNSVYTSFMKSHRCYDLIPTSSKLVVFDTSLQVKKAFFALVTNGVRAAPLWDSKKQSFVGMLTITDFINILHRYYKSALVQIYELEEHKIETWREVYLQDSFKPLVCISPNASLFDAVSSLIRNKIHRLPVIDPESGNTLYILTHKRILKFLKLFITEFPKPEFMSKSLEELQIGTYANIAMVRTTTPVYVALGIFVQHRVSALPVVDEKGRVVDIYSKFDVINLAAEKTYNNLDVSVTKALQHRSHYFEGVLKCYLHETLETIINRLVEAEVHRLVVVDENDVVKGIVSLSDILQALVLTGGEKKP
Data set [7] deals with human VEGF type-II receptor (KDR/Flk-1/VEGFR2) (Homo sapiens, UniProt P35968). Put plainly: In vitro kinase assay KDR. It is filed as biochemical.
human VEGF type-II receptor (KDR/Flk-1/VEGFR2), sequence (P35968 20-1356): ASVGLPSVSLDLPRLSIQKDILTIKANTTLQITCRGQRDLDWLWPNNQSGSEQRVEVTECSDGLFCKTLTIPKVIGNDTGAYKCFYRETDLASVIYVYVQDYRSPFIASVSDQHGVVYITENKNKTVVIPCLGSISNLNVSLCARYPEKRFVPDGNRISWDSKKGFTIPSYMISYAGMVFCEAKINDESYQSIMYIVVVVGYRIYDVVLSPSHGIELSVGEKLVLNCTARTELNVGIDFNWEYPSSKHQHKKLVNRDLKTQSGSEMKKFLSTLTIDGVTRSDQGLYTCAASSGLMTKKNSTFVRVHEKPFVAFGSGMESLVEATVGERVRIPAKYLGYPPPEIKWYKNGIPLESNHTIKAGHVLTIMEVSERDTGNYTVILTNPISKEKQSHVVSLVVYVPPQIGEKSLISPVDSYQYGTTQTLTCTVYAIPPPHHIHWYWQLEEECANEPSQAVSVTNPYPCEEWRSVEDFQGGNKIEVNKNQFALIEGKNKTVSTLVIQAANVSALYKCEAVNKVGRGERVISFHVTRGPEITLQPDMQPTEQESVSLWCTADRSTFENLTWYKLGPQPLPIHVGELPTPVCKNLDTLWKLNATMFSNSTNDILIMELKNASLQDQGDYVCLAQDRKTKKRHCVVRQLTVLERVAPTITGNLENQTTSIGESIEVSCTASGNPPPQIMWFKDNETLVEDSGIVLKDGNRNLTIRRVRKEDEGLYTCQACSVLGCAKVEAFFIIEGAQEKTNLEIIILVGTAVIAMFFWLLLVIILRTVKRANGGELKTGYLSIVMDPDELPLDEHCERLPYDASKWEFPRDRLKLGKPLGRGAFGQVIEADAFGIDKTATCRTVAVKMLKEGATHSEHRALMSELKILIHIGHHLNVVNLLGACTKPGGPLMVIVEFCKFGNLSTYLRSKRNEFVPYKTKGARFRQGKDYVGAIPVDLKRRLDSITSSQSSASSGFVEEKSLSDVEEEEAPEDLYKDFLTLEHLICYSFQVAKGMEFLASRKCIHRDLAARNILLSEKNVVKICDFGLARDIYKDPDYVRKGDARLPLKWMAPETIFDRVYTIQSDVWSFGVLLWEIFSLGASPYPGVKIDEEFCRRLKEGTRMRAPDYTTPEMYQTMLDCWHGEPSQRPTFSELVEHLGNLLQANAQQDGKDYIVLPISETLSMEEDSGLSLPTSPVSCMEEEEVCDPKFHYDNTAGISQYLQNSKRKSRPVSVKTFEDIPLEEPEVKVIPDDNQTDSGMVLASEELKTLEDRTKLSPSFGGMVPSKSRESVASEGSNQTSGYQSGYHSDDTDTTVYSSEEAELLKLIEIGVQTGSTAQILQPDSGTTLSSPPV
Data set [8] concerns the target human platelet-derived growth factor receptor-β (PDGFRβ) (Homo sapiens, UniProt P09619). Briefly: In vitro kinase assay PDGFRβ. It counts as biochemical. As to conditions: purified human enzyme, 10 μM ATP.
The test system of data set [9] is BMP-responsive C2C12BRA cells (Id1 promoter-firefly luciferase reporter), BMP4. Put plainly: BMP-responsive luciferase reporter assay. Particulars: read-out: IC50 in BMP-responsive luciferase reporter assay. It counts as cell-based. (In general: Reporter assays use an easily measured gene product as a stand-in for the process of interest.)
Data set [10] has as its target caALK3 (Homo sapiens, UniProt P36894, Q233D). Briefly: BMP reporter subtype analysis, caALK3. It counts as cell-based.
The test system of data set [11] is caALK6. Briefly: BMP reporter subtype analysis, caALK6. It is filed as cell-based. Particulars: C2C12BRA cells transfected with constitutively active ALK6.
Data set [12] has as its system BMP4-induced Smad 1/5/8 phosphorylation. Put plainly: Western blot, BMP4-induced Smad1/5/8 phosphorylation in HEK293 cells. It counts as cell-based. As to conditions: BMP4 50 ng/ml.
The subject of data set [13] is BMP4-induced p38 MAPK phosphorylation. Briefly: Western blot, BMP4-induced p38 MAPK phosphorylation in HEK293 cells. It counts as cell-based. The gist of the method:
(§1)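 Confluent HEK293 cells were serum-starved, then pretreated with the test compound or DMSO for 30 min. They were then stimulated for 30 min with Activin-A at 40 ng/ml (p-Smad2) or BMP4 at 50 ng/ml (p-p38 MAPK). Cells were lysed with protease and phosphatase inhibitors, and lysates were run on SDS-PAGE and transferred to PVDF. Phospho-proteins were detected by infrared-dye secondary antibodies.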

Data set [14] has as its system Activin A-induced Smad2 phosphorylation. Put plainly: Western blot, Activin A-induced Smad2 phosphorylation in HEK293 cells. It counts as cell-based. As to conditions: Activin-A 40 ng/ml. The method in brief:
as §1

The subject of data set [15] is human umbilical vein endothelial cells (HUVEC). Briefly: Endothelial tubule formation. It is filed as cell-based. Particulars: 15hr incubation. The gist of the method: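 HUVECs were maintained in EGM-2 on 0.2% gelatin-coated dishes. 1.5 ×10^4 cells were plated on wells pre-coated with extracellular matrix gel and treated with the test compound or DMSO. After 15 hr incubation, tubular network formation was examined by inverted light microscopy.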

For data set [16], the system named is VEGF-induced phosphorylation of AKT. Briefly: Western blot, VEGF-stimulated Akt phosphorylation in BAEC. It counts as cell-based, bovine. The method in brief: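 Bovine aortic endothelial cells were grown in DMEM with 10% FBS on 0.2% gelatin-coated dishes. Confluent cells were serum-starved for 18–24 hrs, treated with the test compound or DMSO for 30 min, then stimulated for 8 min with 50 ng/ml VEGF165. Lysates, prepared with protease and phosphatase inhibitors, were immunoblotted for p-AKT and total AKT with infrared-dye detection.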

The structures appear in SMILES notation. “Also recorded” adds a separate entry of the source.

caALK3, sequence (P36894 24-532 Q233D): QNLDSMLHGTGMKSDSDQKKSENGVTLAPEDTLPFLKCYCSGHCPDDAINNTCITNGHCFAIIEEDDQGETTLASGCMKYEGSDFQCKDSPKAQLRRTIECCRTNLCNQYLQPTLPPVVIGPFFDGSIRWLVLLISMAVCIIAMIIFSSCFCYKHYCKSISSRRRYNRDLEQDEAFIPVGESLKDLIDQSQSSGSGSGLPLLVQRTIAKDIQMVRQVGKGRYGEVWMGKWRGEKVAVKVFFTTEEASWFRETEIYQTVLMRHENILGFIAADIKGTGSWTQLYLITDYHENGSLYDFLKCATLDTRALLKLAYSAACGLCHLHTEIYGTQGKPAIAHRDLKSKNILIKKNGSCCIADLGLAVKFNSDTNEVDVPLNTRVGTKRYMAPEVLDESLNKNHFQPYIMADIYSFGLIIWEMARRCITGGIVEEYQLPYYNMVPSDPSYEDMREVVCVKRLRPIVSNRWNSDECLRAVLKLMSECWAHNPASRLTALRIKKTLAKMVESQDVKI
human platelet-derived growth factor receptor-β (PDGFRβ), sequence (P09619 33-1106): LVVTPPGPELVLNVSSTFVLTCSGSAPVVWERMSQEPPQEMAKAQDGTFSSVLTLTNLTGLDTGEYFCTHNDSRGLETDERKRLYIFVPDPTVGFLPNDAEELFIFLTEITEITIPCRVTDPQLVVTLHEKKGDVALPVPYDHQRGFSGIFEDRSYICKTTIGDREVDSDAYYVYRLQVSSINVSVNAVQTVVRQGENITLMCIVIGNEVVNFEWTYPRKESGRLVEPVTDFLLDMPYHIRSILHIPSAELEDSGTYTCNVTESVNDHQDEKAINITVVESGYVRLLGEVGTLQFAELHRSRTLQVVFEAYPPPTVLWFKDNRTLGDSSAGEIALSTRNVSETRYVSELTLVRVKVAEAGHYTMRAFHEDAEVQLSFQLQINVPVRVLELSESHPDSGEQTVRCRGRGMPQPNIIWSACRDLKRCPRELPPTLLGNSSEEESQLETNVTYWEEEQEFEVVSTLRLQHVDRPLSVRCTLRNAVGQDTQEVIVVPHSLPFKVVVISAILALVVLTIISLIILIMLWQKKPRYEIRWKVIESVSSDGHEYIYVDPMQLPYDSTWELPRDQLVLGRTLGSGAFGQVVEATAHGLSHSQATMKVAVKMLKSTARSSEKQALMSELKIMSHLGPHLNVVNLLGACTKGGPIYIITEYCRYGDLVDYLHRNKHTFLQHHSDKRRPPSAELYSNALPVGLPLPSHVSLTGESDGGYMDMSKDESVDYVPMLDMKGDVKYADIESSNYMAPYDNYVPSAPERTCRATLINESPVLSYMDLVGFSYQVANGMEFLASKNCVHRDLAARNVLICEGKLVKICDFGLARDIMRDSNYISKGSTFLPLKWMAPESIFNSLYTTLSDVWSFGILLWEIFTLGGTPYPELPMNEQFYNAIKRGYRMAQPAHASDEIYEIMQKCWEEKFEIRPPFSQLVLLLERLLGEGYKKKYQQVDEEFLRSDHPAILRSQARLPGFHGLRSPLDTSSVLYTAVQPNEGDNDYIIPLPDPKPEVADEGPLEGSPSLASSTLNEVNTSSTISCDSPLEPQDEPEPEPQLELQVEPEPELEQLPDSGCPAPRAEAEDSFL

In the case of `c1cc(-c2cnn3cc(-c4ccc(OCCN5CCCCC5)cc4)cnc23)ccn1` [DM, dorsomorphin, reference compound], the “Dorsalization at 2 μM” value in data set [1] (2 μM, administered at 3-hpf) is “dorsalized zebrafish embryos”. For the same molecule, the “Effect on ISV formation at 10 μM” value in data set [2] (administered at 12-hpf) was “blocked intersomitic vessel (ISV) formation”; in data set [2] (administered at 12-hpf, listed as dorsomorphin), “completely inhibited ISV formation”. Further, the “Effect on VEGF-stimulated Flk1 phosphorylation” value in data set [3] (50ng/ml VEGF165) is “suppressed VEGF-dependent Flk1 phosphorylation in a dose-dependent manner”; in [3] (50ng/ml VEGF165, listed as dorsomorphin), “inhibited the VEGF-stimulated Flk1 phosphorylation in a dose-dependent manner”. The “Early lethality at 20 μM” value in data set [4] is reported as “substantial early lethality”.
As for `CC(C)Oc1ccc(-c2cnc3c(-c4ccnc5ccccc45)cnn3c2)cc1` [DMH1, 4-(6-(4-isopropoxyphenyl)pyrazolo[1,5-a]pyrimidin-3-yl)quinoline], the “Dorsalization at 0.2 μM” value in data set [1] (0.2 μM, treated from 3-hpf) is on record as “caused severe dorsalization”. In addition, in data set [2] (100 μM, treated from 12-hpf), the “Effect on ISV formation at 100 μM” value is on record as “no effect on ISV formation”. The “Effect on ISV formation (words, no concentration given)” value in [2] (administered at 12-hpf) is “did not have any detectible effect on ISV formation”. Moreover, the “IC50 ALK5 (TGFβR-I)” value in [5] is “without any detectable inhibition”. For the same molecule, the “IC50 AMPK” value in [6] was “without any detectable inhibition”. Also, the concentration for half-maximal inhibition (IC50) (as a rule, the concentration that gives 50% inhibition) in [7] is greater than 30000 nM; in data set [9] it was roughly 100 nM; in data set [10], less than 500 nM. In addition, the “IC50 KDR (VEGFR2)” value in data set [7] (purified human enzyme, 10 μM ATP) is “without any detectable inhibition”. Also, the “IC50 PDGFRβ” value in data set [8] was “without any detectable inhibition”. The “Effect on signaling by caALK6” value in [11] is given as “negligible effect on signaling by caALK6”. Further, the “Effect on VEGF-stimulated Flk1 phosphorylation” value in [3] (50ng/ml VEGF165) is listed as “no effect on VEGF-induced Flk1 phosphorylation”. Besides, in data set [12], the “Effect on BMP-induced Smad1/5/8 activation” value is recorded as “selectively inhibited the BMP-induced Smad1/5/8 activation; also recorded: blocked BMP4-induced Smad 1/5/8 phosphorylation”. In data set [13], the “Effect on BMP4-induced p38 MAPK phosphorylation” value is “no effect”. The “Effect on Activin A-induced Smad2 phosphorylation” value in data set [14] was “no effect”.
Take `c1ccc2c(-c3cnn4cc(-c5ccc(OCCN6CCOCC6)cc5)cnc34)ccnc2c1` [DMH2, 4-(2-(4-(3-(quinolin-4-yl)pyrazolo[1,5-a]pyrimidin-6-yl)phenoxy)ethyl)morpholine]: the “Dorsalization (EC100, μM)” value in [1] is roughly 0.1 µM. Besides, in data set [2] (administered at 12-hpf), the “Effect on ISV formation (words, no concentration given)” value is on record as “did not have any detectible effect on ISV formation”. In data set [9], the IC50 is roughly 20 nM. Besides, the “Nonspecific developmental effects” value in [4] (at higher concentrations) is “caused nonspecific developmental effects at higher concentrations”.
For the molecule `CN(C)CCCOc1ccc(-c2cnc3c(-c4ccnc5ccccc45)cnn3c2)cc1` [DMH3, N,N-dimethyl-3-(4-(3-(quinolin-4-yl)pyrazolo[1,5-a]pyrimidin-6-yl)phenoxy)propan-1-amine], in data set [1], the “Dorsalization (EC100, μM)” value is roughly 1 µM. In data set [2] (administered at 12-hpf), the “Effect on ISV formation (words, no concentration given)” value is “did not have any detectible effect on ISV formation”. The half-inhibitory concentration (IC50) in data set [9] is roughly 7 nM.
On to `c1ccc(-c2cnn3cc(-c4ccc(OCCN5CCOCC5)cc4)cnc23)cc1` [DMH4, 4-(2-(4-(3-phenylpyrazolo[1,5-a]pyrimidin-6-yl)phenoxy)ethyl)morpholine], for which the “Effect on dorsoventral axis at 50 μM” value in data set [1] (50 μM, treated from 3-hpf) was “no effect on dorsoventral axis”. The “Effect on DV axis (words, no concentration given)” value in [1] (administered at 3-hpf) was “no discernable effect on DV axis”. For the same molecule, the “Dorsalization (EC100, μM)” value in data set [1] is given as “No (>50) μM”. Also, the “Effect on ISV and SIV formation at 1 μM” value in [2] (1 μM) was “disrupted both ISV and SIV formation”. For the same molecule, the “Effect on ISV formation (words, no concentration given)” value in data set [2] (administered at 12-hpf) was “caused significant defects in the ISV and the subintestinal vessel (SIV)”. Besides, the “Effect on tubular network formation at 1 μM” value in data set [15] was “effectively blocked angiogenesis; also recorded: blocked VEGF-induced tubular network formation”. In addition, in data set [3] (50ng/ml VEGF165), the “Effect on VEGF-stimulated Flk1 phosphorylation” value is recorded as “effectively blocked VEGF-stimulated phosphorylation; also recorded: blocked VEGF-induced phosphorylation”. Further, the “Effect on VEGF-stimulated Akt phosphorylation” value in data set [16] is given as “effectively blocked VEGF-stimulated phosphorylation; also recorded: blocked VEGF-induced phosphorylation”.
Regarding `c1ccc2c(-c3cnn4cc(-c5ccc(N6CCNCC6)cc5)cnc34)ccnc2c1` [LDN-193189, reference compound], the “Dorsalization (EC100, μM)” value in data set [1] turned out to be 3 µM. Also, the “Effect on ISV formation at 20 μM” value in [2] (20 μM, administered at 12-hpf) was “significantly inhibited ISV formation”. Further, the “Early lethality at 20 μM” value in data set [4] is listed as “substantial early lethality”.
